From ChEMBL document CHEMBL1130132, “Selective inhibition of neuronal nitric oxide synthase by N omega-nitroarginine-and phenylalanine-containing dipeptides and dipeptide esters” (J Med Chem, 1997) come the findings set out here.

The target of assay [1] is Nitric oxide sythases; iNOS & nNOS (Homo sapiens) (UniProt P29475+P35228). Kind of assay: Selectivity for nNOS and iNOS, ratio of Ki. In kind it is protein assay.
Assay [2] is described as follows: Selectivity for iNOS and eNOS binding, ratio of Ki.
A short description of assay [3]: Selectivity for nNOS and eNOS, ratio of Ki.
In another assay the target is T1, Nitric oxide synthase 3 (Bos taurus, UniProt P29473).
T1 sequence (P29473 whole entry): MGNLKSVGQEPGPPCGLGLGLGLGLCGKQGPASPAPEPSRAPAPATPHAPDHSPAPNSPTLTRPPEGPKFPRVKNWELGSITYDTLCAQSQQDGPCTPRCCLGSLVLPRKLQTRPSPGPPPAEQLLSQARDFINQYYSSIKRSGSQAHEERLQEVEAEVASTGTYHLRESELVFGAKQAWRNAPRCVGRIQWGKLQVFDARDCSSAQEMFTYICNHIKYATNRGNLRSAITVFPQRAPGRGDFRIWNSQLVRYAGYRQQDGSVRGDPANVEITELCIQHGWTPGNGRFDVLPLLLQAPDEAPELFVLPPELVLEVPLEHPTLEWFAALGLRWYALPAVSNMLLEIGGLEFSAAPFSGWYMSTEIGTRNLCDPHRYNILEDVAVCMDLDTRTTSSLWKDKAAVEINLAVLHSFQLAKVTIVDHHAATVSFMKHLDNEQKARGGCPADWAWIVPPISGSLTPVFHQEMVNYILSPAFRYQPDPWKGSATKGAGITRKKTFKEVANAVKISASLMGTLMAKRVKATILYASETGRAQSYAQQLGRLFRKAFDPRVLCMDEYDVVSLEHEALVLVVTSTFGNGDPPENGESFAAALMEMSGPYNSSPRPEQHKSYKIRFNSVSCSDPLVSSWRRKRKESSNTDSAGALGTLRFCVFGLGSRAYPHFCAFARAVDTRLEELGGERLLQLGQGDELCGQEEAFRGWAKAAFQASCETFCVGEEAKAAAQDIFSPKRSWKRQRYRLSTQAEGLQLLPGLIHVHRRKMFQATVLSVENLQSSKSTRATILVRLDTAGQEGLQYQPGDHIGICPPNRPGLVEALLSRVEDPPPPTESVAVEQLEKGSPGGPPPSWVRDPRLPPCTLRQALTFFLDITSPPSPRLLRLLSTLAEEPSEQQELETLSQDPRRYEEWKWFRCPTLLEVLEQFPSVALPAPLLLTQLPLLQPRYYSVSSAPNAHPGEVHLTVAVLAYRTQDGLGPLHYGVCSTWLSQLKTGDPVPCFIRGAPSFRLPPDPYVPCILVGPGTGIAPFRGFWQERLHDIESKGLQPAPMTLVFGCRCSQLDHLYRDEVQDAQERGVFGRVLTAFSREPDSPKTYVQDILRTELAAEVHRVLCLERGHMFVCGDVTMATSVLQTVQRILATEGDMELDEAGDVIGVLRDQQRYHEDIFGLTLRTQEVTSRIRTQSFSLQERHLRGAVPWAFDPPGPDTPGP
Put plainly: Inhibition of endothelial isoform of nitric oxide synthase. The procedure, abridged: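 eNOS expressed in E. coli, purified and supplemented with L-arginine and BH4 (235 nmol NO/mg/min at 25 °C). NO formation was followed by oxyhemoglobin capture (80 µM) under initial rates in 50 mM Hepes pH 7.5 with 3-25 µM L-arginine, 100 µM DTT, 10 µM CaCl2, 1 µg/mL calmodulin, 5 µM BH4 and 100 µM NADPH. Ki came from Dixon plots with varied substrate and inhibitor.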

For assay [4], the target named is T2, Nitric oxide synthase, inducible (Mus musculus, UniProt P29477).
T2 sequence (P29477 whole entry): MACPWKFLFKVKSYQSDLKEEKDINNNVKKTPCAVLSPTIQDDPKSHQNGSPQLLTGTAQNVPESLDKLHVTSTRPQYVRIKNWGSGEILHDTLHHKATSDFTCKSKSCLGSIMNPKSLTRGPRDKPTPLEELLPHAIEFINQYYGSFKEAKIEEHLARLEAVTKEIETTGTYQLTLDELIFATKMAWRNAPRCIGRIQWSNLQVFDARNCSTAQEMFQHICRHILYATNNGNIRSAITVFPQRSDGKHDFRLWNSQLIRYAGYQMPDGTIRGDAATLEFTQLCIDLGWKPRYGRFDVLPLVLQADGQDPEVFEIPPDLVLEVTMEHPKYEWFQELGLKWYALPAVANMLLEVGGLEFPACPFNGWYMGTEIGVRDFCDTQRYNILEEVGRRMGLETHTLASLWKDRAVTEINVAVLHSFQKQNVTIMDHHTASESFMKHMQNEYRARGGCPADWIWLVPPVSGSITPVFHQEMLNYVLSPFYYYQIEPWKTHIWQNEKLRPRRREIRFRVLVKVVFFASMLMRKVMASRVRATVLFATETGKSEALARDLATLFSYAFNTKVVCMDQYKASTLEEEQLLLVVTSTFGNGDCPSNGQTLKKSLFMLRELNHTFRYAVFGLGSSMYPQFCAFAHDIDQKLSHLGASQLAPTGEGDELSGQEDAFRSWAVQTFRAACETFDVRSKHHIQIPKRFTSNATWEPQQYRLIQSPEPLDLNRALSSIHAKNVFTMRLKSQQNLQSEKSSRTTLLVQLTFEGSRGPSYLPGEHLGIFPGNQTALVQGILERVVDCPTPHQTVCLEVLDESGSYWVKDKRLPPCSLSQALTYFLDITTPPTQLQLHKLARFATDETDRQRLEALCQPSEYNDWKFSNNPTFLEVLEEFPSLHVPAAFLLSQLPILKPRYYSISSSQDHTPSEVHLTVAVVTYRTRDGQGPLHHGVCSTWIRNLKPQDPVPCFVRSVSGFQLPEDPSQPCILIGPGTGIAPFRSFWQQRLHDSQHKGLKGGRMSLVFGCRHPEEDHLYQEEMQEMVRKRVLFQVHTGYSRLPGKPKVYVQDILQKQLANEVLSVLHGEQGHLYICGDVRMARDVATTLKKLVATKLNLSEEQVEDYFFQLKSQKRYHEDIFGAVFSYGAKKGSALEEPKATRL
Put plainly: Inhibition of inducible Nitric Oxide Synthase. The procedure, abridged:
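Purified murine macrophage iNOS expressed in recombinant E. coli (500 nmol NO/mg/min at 30 °C). Initial-rate hemoglobin capture assay in 100 mM Hepes pH 7.5 with 10-60 µM L-arginine, 100 µM DTT, 100 µM NADPH, 6.5 µM BH4 and 3 µM oxyhemoglobin, without added calcium/calmodulin. Ki taken from Dixon plots across varied L-arginine and inhibitor concentrations.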

Where a SMILES comes first, the peptide text is derived from it. [ ]: non-standard residue; d: D form. The star is where a group is joined. dArg(NO2) = N=C(NCCC[C@@H](N)C(=O)O)N[N+](=O)[O-]; Arg(NO2) = N=C(NCCC[C@H](N)C(=O)O)N[N+](=O)[O-]; OBn = c1ccc(CO*)cc1

Chain of Nitric oxide sythases; iNOS & nNOS (Homo sapiens) (P29475 whole entry, looked up): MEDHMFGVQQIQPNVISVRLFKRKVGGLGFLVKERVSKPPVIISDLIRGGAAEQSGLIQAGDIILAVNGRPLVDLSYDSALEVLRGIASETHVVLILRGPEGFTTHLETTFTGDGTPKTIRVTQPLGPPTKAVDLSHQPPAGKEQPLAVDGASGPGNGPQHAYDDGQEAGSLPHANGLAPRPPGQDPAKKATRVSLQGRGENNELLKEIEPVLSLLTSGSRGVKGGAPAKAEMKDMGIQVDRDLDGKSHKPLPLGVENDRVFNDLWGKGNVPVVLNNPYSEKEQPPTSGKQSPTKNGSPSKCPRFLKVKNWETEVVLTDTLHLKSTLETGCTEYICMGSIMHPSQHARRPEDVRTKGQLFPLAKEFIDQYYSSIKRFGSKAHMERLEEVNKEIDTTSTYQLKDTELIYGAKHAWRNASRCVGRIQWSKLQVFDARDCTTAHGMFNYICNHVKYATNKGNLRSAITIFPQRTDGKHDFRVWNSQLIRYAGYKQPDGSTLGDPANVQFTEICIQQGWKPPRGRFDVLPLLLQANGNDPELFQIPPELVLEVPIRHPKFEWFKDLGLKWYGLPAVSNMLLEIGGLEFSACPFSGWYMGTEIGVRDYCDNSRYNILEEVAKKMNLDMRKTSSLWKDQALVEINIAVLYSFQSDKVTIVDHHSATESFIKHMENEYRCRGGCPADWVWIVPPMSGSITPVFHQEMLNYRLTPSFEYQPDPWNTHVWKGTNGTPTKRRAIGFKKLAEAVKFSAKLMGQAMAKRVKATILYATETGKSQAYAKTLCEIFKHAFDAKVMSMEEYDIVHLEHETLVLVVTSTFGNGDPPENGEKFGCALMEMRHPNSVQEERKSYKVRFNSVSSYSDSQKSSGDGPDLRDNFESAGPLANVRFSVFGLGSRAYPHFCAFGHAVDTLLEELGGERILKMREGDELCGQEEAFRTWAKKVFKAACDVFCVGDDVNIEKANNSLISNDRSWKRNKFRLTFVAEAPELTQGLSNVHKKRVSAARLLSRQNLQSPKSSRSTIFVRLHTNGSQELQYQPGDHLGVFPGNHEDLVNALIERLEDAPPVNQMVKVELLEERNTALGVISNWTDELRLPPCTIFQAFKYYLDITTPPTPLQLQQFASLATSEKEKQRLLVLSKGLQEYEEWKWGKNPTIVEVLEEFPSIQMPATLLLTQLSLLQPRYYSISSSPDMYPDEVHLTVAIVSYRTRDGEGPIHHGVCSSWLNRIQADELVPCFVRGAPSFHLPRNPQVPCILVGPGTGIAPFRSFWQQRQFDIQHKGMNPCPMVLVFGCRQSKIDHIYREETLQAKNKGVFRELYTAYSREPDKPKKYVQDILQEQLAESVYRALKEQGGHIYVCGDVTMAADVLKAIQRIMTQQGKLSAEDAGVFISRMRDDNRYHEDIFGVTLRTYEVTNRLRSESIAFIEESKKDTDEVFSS
Chain of Nitric oxide sythases; iNOS & nNOS (Homo sapiens) (P35228 whole entry, looked up): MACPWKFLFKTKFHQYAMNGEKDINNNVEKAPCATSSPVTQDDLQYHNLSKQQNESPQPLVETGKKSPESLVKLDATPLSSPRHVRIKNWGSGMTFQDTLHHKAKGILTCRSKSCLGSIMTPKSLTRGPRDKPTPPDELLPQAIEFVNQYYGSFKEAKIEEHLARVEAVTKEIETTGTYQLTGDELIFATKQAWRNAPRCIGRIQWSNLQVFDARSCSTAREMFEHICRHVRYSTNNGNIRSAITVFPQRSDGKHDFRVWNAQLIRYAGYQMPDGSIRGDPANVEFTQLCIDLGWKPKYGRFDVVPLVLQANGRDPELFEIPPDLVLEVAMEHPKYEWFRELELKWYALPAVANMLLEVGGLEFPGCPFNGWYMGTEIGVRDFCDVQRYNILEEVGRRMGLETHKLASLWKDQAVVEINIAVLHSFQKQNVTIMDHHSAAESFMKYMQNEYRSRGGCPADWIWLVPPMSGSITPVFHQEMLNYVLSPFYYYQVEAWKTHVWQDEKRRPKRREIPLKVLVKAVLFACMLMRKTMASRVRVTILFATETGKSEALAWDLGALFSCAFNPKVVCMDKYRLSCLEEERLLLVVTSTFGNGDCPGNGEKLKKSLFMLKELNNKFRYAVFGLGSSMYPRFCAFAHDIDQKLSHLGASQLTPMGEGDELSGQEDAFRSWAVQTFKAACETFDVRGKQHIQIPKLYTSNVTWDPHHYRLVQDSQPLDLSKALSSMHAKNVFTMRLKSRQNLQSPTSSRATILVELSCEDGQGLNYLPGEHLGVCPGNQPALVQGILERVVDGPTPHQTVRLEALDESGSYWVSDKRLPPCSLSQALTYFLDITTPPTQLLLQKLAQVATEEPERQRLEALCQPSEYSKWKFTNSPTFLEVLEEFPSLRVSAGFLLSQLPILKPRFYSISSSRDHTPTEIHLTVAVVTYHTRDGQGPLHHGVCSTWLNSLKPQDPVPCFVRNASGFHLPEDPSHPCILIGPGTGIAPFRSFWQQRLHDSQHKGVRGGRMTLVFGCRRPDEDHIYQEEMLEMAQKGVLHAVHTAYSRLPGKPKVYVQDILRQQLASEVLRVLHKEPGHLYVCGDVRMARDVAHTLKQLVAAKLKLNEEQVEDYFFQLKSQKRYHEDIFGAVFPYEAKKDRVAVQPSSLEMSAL

For the compound `N/C(=N\CCC[C@H](NC(=O)[C@@H](N)Cc1ccccc1)C(=O)O)N[N+](=O)[O-]` (H-Phe-[Arg(NO2)]-OH), the Selectivity came out at 0.66 in assay [1], 5.3 in assay [2] and 3.5 in assay [3].
For orientation: Ki means a dissociation constant, usually derived from enzyme kinetics or from competition with a known ligand. Consider `N=C(NCCC[C@H](NC(=O)[C@@H](N)Cc1ccccc1)C(=O)O)N[N+](=O)[O-]` (H-Phe-[Arg(NO2)]-OH), for which the Ki at Nitric oxide synthase 3 came out at 490 µM; in assay [4] it was 93 µM.
In the case of `COC(=O)[C@@H](Cc1ccccc1)NC(=O)[C@H](N)CCC/N=C(\N)N[N+](=O)[O-]`, the values for the Selectivity in assay [1], in assay [2] and in assay [3] were 43.3, 0.058 and 2.5, respectively.
On to `COC(=O)[C@@H](CCCNC(=N)N[N+](=O)[O-])NC(=O)[C@H](N)Cc1ccccc1` [listing 1 of 2 here], for which the Ki at Nitric oxide synthase 3 amounted to 5 µM; in assay [4], 3600 µM.
For `N/C(=N\CCC[C@@H](NC(=O)[C@H](N)Cc1ccccc1)C(=O)O)N[N+](=O)[O-]` (H-[dF]-[dArg(NO2)]-OH), the figures for the Selectivity in assay [1], in assay [2] and in assay [3] were 800, 0.0066 and 5.3, respectively. The Ki at Nitric oxide synthase 3 was determined as 90 µM; in assay [4], 13600 µM.
The like results for `COC(=O)[C@@H](Cc1ccccc1)NC(=O)[C@@H](N)CCC/N=C(\N)N[N+](=O)[O-]` were, in that order, 1.1, 5.3, 5.7, 525 µM and 100 µM.
With `COC(=O)[C@@H](CCCNC(=N)N[N+](=O)[O-])NC(=O)[C@H](N)Cc1ccccc1` [listing 2 of 2 here], the Ki on Nitric oxide synthase 3 is 8500 µM; in assay [4] it was 1200 µM.
Take `N/C(=N\CCC[C@H](N)C(=O)N[C@@H](Cc1ccccc1)C(=O)O)N[N+](=O)[O-]`: the results for the Selectivity in assay [1], in assay [2] and in assay [3] were 8.9, 2.5 and 21.9, respectively. Also, the inhibition constant Ki turned out to be 395 µM at Nitric oxide synthase 3 and 160 µM in assay [4].
The like results for `COC(=O)[C@H](CCC/N=C(\N)N[N+](=O)[O-])NC(=O)[C@@H](N)Cc1ccccc1` were, in that order, 0.55, 6.6, 3.6, 1350 µM and 204 µM.
The like results for `N/C(=N\CCC[C@H](N)C(=O)N[C@@H](Cc1ccccc1)C(=O)OCc1ccccc1)N[N+](=O)[O-]` were, in that order, 0.33, 6.9, 2.3, 125 µM and 18 µM.
The like results for `N/C(=N\CCC[C@H](NC(=O)[C@@H](N)Cc1ccccc1)C(=O)OCc1ccccc1)N[N+](=O)[O-]` (H-Phe-[Arg(NO2)]-OBn) were, in that order, 0.41, 5.6, 2.3, 250 µM and 45 µM.
On to `COC(=O)[C@H](Cc1ccccc1)NC(=O)[C@@H](N)CCC/N=C(\N)N[N+](=O)[O-]`, for which the inhibitory constant (Ki) on Nitric oxide synthase 3 was 400 µM; in assay [4], 45 µM.
As for `COC(=O)[C@@H](Cc1ccccc1)NC(=O)[C@H](N)CCCNC(=N)N[N+](=O)[O-]`, the Ki at Nitric oxide synthase 3 was 375 µM; in assay [4], 6500 µM.
`COC(=O)[C@@H](CCC/N=C(\N)N[N+](=O)[O-])NC(=O)[C@@H](N)Cc1ccccc1`: the Selectivity in assay [1] was determined as 83.3; in assay [2] it was 0.02; in assay [3] it was 1.7. Also, the figures for the Ki (on Nitric oxide synthase 3; in assay [4]) were 150 µM and 7500 µM, respectively.
